From ChEMBL document CHEMBL4190234, “Design, synthesis and anticancer activity of new monastrol analogues bearing 1,3,4-oxadiazole moiety” (Eur J Med Chem, 2017)

What was measured:
Assay type in all cases: functional
HOP-62 = test: Growth inhibition of human HOP62 cells at 10 uM incubated for 48 hrs by sulforhodamine B assay relative to control; settings: HOP-62, 48 h, read-out: GI
Method in brief: (§1)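 Single-dose screen at 10 μM final: cells in RPMI 1640, 5% FBS, 2 mM L-glutamine, plated 5,000–40,000/well, preincubated 24 h at 37°C, 5% CO2; drug 48 h; adherent cells fixed with 10% TCA, suspension cells with 16% TCA; SRB stain, absorbance 515 nm; percentage growth versus untreated control, with time-zero plates.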

BT-549 = test: Growth inhibition of human BT549 cells at 10 uM incubated for 48 hrs by sulforhodamine B assay relative to control; settings: BT-549, 48 h, read-out: GI; method in brief: as §1
MCF7 = test: Growth inhibition of human MCF7 cells at 10 uM incubated for 48 hrs by sulforhodamine B assay relative to control; settings: MCF7, 48 h, read-out: GI; method in brief: as §1
OVCAR-8 = test: Growth inhibition of human OVCAR8 cells at 10 uM incubated for 48 hrs by sulforhodamine B assay relative to control; settings: OVCAR-8, 48 h, read-out: GI; method in brief: as §1
UACC-257 = test: Growth inhibition of human UACC257 cells at 10 uM incubated for 48 hrs by sulforhodamine B assay relative to control; settings: UACC-257, 48 h, read-out: GI
Method in brief: (§2)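 NCI single-dose screen: cells grown in RPMI 1640 with 5% FBS and 2 mM L-glutamine, plated at 5,000–40,000 cells/well and preincubated 24 h at 37 °C, 5% CO2. Compounds taken from DMSO stock and tested at final 10 µM for 48 h. Cells fixed with TCA, stained with 0.4% SRB, absorbance read at 515 nm. Percentage growth calculated against untreated controls; controls held DMSO at the same dilution.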

SNB-19 = test: Growth inhibition of human SNB19 cells at 10 uM incubated for 48 hrs by sulforhodamine B assay relative to control; settings: SNB-19, 48 h, read-out: GI; method in brief: as §2
MDA-MB-468 = test: Growth inhibition of human MDA-MB-468 cells at 10 uM incubated for 48 hrs by sulforhodamine B assay relative to control; settings: MDA-MB-468, 48 h, read-out: GI; method in brief: as §1
IGROV-1 = test: Growth inhibition of human IGROV1 cells at 10 uM incubated for 48 hrs by sulforhodamine B assay relative to control; settings: IGROV-1, 48 h, read-out: GI; method in brief: as §1
Hs-578T = test: Growth inhibition of human Hs 578T cells at 10 uM incubated for 48 hrs by sulforhodamine B assay relative to control; settings: read-out: GI; method in brief: as §1
COLO 205 = test: Growth inhibition of human COLO205 cells at 10 uM incubated for 48 hrs by sulforhodamine B assay relative to control; settings: COLO 205, 48 h, read-out: GI; method in brief: as §1
SW-620 = test: Growth inhibition of human SW620 cells at 10 uM incubated for 48 hrs by sulforhodamine B assay relative to control; settings: SW-620, 48 h, read-out: GI; method in brief: as §2
UACC-62 = test: Growth inhibition of human UACC62 cells at 10 uM incubated for 48 hrs by sulforhodamine B assay relative to control; settings: UACC-62, 48 h, read-out: GI; method in brief: as §2
NCI-H226 = test: Growth inhibition of human NCI-H226 cells at 10 uM incubated for 48 hrs by sulforhodamine B assay relative to control; settings: NCI-H226, 48 h, read-out: GI; method in brief: as §1
SF-295 = test: Growth inhibition of human SF295 cells at 10 uM incubated for 48 hrs by sulforhodamine B assay relative to control; settings: SF-295, 48 h, read-out: GI; method in brief: as §2
A498 = test: Growth inhibition of human A498 cells at 10 uM incubated for 48 hrs by sulforhodamine B assay relative to control; settings: A498, 48 h, read-out: GI; method in brief: as §1
HT-29 = test: Growth inhibition of human HT-29 cells at 10 uM incubated for 48 hrs by sulforhodamine B assay relative to control; settings: HT-29, 48 h, read-out: GI; method in brief: as §1
U-251 = test: Growth inhibition of human U251 cells at 10 uM incubated for 48 hrs by sulforhodamine B assay relative to control; settings: U-251, 48 h, read-out: GI; method in brief: as §2
SK-MEL-28 = test: Growth inhibition of human SK-MEL-28 cells at 10 uM incubated for 48 hrs by sulforhodamine B assay relative to control; settings: SK-MEL-28, 48 h, read-out: GI; method in brief: as §2
MDA-MB-231 = test: Growth inhibition of human MDA-MB-231 cells at 10 uM incubated for 48 hrs by sulforhodamine B assay relative to control; settings: MDA-MB-231, 48 h, read-out: GI; method in brief: as §1
786-0 = test: Growth inhibition of human 786-0 cells at 10 uM incubated for 48 hrs by sulforhodamine B assay relative to control; settings: 786-0, 48 h, read-out: GI; method in brief: as §1
SR = test: Growth inhibition of human SR cells at 10 uM incubated for 48 hrs by sulforhodamine B assay relative to control; settings: read-out: GI; method in brief: as §2
T47D = test: Growth inhibition of human T47D cells at 10 uM incubated for 48 hrs by sulforhodamine B assay relative to control; settings: read-out: GI; method in brief: as §2
HCT-116 = test: Growth inhibition of human HCT116 cells at 10 uM incubated for 48 hrs by sulforhodamine B assay relative to control; settings: HCT-116, 48 h, read-out: GI; method in brief: as §1
SN12C = test: Growth inhibition of human SN12C cells at 10 uM incubated for 48 hrs by sulforhodamine B assay relative to control; settings: read-out: GI; method in brief: as §2
PC-3 = test: Growth inhibition of human PC3 cells at 10 uM incubated for 48 hrs by sulforhodamine B assay relative to control; settings: PC-3, 48 h, read-out: GI; method in brief: as §1
MDA-MB-435 = test: Growth inhibition of human MDA-MB-435 cells at 10 uM incubated for 48 hrs by sulforhodamine B assay relative to control; settings: MDA-MB-435, 48 h, read-out: GI; method in brief: as §1
SK-MEL-2 = test: Growth inhibition of human SK-MEL-2 cells at 10 uM incubated for 48 hrs by sulforhodamine B assay relative to control; settings: SK-MEL-2, 48 h, read-out: GI; method in brief: as §2
Malme-3M = test: Growth inhibition of human MALME-3M cells at 10 uM incubated for 48 hrs by sulforhodamine B assay relative to control; settings: read-out: GI; method in brief: as §1
A549 = test: Growth inhibition of human A549/ATCC cells at 10 uM incubated for 48 hrs by sulforhodamine B assay relative to control; settings: A549, 48 h, read-out: GI; method in brief: as §1
CCRF-CEM = test: Growth inhibition of human CCRF-CEM cells at 10 uM incubated for 48 hrs by sulforhodamine B assay relative to control; settings: read-out: GI; method in brief: as §1

## COc1ccc(-c2nnc(CSC3=NC(c4ccc(F)cc4)C(C(C)=O)=C(C)N3)o2)cc1 (stereo not given)
HOP-62
  inhibition of growth at 10 µM: 19.4%
BT-549
  inhibition of growth at 10 µM: < 10%
MCF7
  inhibition of growth at 10 µM: 10.5%
OVCAR-8
  inhibition of growth at 10 µM: < 10%
UACC-257
  inhibition of growth at 10 µM: < 10%
SNB-19
  inhibition of growth at 10 µM: 13.4%
MDA-MB-468
  inhibition of growth at 10 µM: < 10%
IGROV-1
  inhibition of growth at 10 µM: < 10%
Hs-578T
  inhibition of growth at 10 µM: < 10%
COLO 205
  inhibition of growth at 10 µM: < 10%
SW-620
  inhibition of growth at 10 µM: < 10%
UACC-62
  inhibition of growth at 10 µM: 10.8%
NCI-H226
  inhibition of growth at 10 µM: < 10%
SF-295
  inhibition of growth at 10 µM: < 10%
A498
  inhibition of growth at 10 µM: < 10%
HT-29
  inhibition of growth at 10 µM: < 10%
U-251
  inhibition of growth at 10 µM: 15.3%
SK-MEL-28
  inhibition of growth at 10 µM: < 10%
MDA-MB-231
  inhibition of growth at 10 µM: 14.4%
786-0
  inhibition of growth at 10 µM: < 10%
SR
  inhibition of growth at 10 µM: 13.3%
T47D
  inhibition of growth at 10 µM: 28.9%
HCT-116
  inhibition of growth at 10 µM: < 10%
SN12C
  inhibition of growth at 10 µM: < 10%
PC-3
  inhibition of growth at 10 µM: 18.7%
MDA-MB-435
  inhibition of growth at 10 µM: < 10%
SK-MEL-2
  inhibition of growth at 10 µM: < 10%
Malme-3M
  inhibition of growth at 10 µM: 12.3%
A549
  inhibition of growth at 10 µM: 15.6%
CCRF-CEM
  inhibition of growth at 10 µM: 15.7%

## CCOC(=O)C1=C(C)NC(SCc2nnc(-c3ccc(Cl)cc3)o2)=NC1c1ccc(F)cc1 (stereo not given)
HOP-62
  inhibition of growth at 10 µM: < 10%
BT-549
  inhibition of growth at 10 µM: < 10%
MCF7
  inhibition of growth at 10 µM: 13.3%
OVCAR-8
  inhibition of growth at 10 µM: 11.7%
UACC-257
  inhibition of growth at 10 µM: < 10%
SNB-19
  inhibition of growth at 10 µM: 11.6%
MDA-MB-468
  inhibition of growth at 10 µM: 17.1%
IGROV-1
  inhibition of growth at 10 µM: 17.1%
Hs-578T
  inhibition of growth at 10 µM: < 10%
COLO 205
  inhibition of growth at 10 µM: < 10%
SW-620
  inhibition of growth at 10 µM: < 10%
UACC-62
  inhibition of growth at 10 µM: 10.7%
NCI-H226
  inhibition of growth at 10 µM: 10.6%
SF-295
  inhibition of growth at 10 µM: < 10%
A498
  inhibition of growth at 10 µM: 12.3%
HT-29
  inhibition of growth at 10 µM: 10.3%
U-251
  inhibition of growth at 10 µM: 10.1%
SK-MEL-28
  inhibition of growth at 10 µM: < 10%
MDA-MB-231
  inhibition of growth at 10 µM: < 10%
786-0
  inhibition of growth at 10 µM: 10.7%
SR
  inhibition of growth at 10 µM: 16.7%
T47D
  inhibition of growth at 10 µM: 27.1%
HCT-116
  inhibition of growth at 10 µM: 21.7%
SN12C
  inhibition of growth at 10 µM: < 10%
PC-3
  inhibition of growth at 10 µM: 23.4%
MDA-MB-435
  inhibition of growth at 10 µM: < 10%
SK-MEL-2
  inhibition of growth at 10 µM: < 10%
Malme-3M
  inhibition of growth at 10 µM: < 10%
A549
  inhibition of growth at 10 µM: 11.7%
CCRF-CEM
  inhibition of growth at 10 µM: 16.9%
